Source: ChEMBL document CHEMBL4364291, “Benzylideneacetone Derivatives Inhibit Osteoclastogenesis and Activate Osteoblastogenesis Independently Based on Specific Structure-Activity Relationship” (J Med Chem, 2019)
The source made the active and inactive calls. The calls are words filed in the database; no cut-off is given here.

Legend:
[1] = Inhibition of M-CSF/RANKL-induced osteoclast differentiation in C57BL/6 mouse bone marrow macrophage assessed as reduction in multinucleated TRAP+ cells incubated for 6 days with fresh media replacement on day 3 and measured on day 6 by TRAP staining-based microscopic analysis; type: functional, cell-based; conditions: C57BL/6, BMDM
Outline: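 BMM came from femur and tibia marrow of 5–8-week-old male C57BL/6 mice and were purified over lymphocyte separation medium. Cells, 1 × 10^5 per well, were grown in α-MEM/10% FBS with M-CSF (60 ng/mL) and RANKL (150 ng/mL) for 6 d, medium changed day 3. Compound range was 0.01−100 μM. TRAP+ multinucleated cells were counted on day 6.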

[2] = test system: Mus musculus; test: Antiosteoporotic activity in ddY mouse model of OVX-induced osteoporosis assessed as increase in femur bone mineral density at 10 mg/kg, po administered once daily via gavage for 4 weeks by microcomputed tomographic analysis; type: functional, organism-based
Outline: (§1)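 Female ddY mice were ovariectomized. Oral gavage began 1 week after surgery and ran once daily for 28 d. Vehicle was 300 μL PBS containing 0.5% (v/v) DMSO, also given to sham and OVX controls. Mice were then euthanized and femur and tibia fixed for CT imaging. Values are mean ± SD of four mice.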

[3] = test system: Mus musculus; test: Antiosteoporotic activity in ddY mouse model of OVX-induced osteoporosis assessed as increase in ratio of bone volume/trabecular volume in femur bone at 10 mg/kg, po administered once daily via gavage for 4 weeks by microcomputed tomographic analysis; type: functional, organism-based; outline: as §1
[4] = test system: Mus musculus; test: Antiosteoporotic activity in ddY mouse model of OVX-induced osteoporosis assessed as increase in cross-sectional thickness in femur bone at 10 mg/kg, po administered once daily via gavage for 4 weeks by microcomputed tomographic analysis; type: functional, organism-based; outline: as §1
[5] = test system: Mus musculus; test: Antiosteoporotic activity in ddY mouse model of OVX-induced osteoporosis assessed as increase in trabecular number in femur bone at 10 mg/kg, po administered once daily via gavage for 4 weeks by microcomputed tomographic analysis; type: functional, organism-based; outline: as §1
[6] = test system: Mus musculus; test: Antiosteoporotic activity in ddY mouse model of OVX-induced osteoporosis assessed as increase in trabecular thickness in femur bone at 10 mg/kg, po administered once daily via gavage for 4 weeks by microcomputed tomographic analysis; type: functional, organism-based; outline: as §1
[7] = test system: Mus musculus; test: Antiosteoporotic activity in ddY mouse model of OVX-induced osteoporosis assessed as reduction in trabecular separation in femur bone at 10 mg/kg, po administered once daily via gavage for 4 weeks by microcomputed tomographic analysis; type: functional, organism-based; outline: as §1
[8] = test system: Mus musculus; test: Antiosteoporotic activity in ddY mouse model of OVX-induced osteoporosis assessed as increase in new bone volume in femur bone at 10 mg/kg, po administered once daily via gavage for 4 weeks by microcomputed tomographic analysis; type: functional, organism-based; outline: as §1
[9] = target: Isopentenyl-diphosphate Delta-isomerase 1 (Rattus norvegicus, UniProt O35760); test: Inhibition of isopentenyl diphosphate isomerase in Sprague-Dawley rat liver S100 fraction preincubated for 10 min followed by MVA addition by HPLC analysis
[10] = test system: MC3T3-E1; test: Osteo-blastogenic activity in mouse MC3T3-E1 cells assessed as stimulation of ALP activity at 10 uM supplemented with fresh medium every 3 to 4 days and measured after 14 days relative to control; type: functional
Outline: (§2)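 MC3T3-E1 subclone 4 osteoblastic cells were grown in α-MEM at 37 °C under 5% CO2 with compound present during differentiation. ALP activity was read 14 d after induction and expressed as % of untreated cells. Values are mean ± SD of three independent experiments.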

[11] = test system: MC3T3-E1; test: Osteo-blastogenic activity in mouse MC3T3-E1 cells assessed as stimulation of ALP activity at 50 uM supplemented with fresh medium every 3 to 4 days and measured after 14 days relative to control; type: functional; outline: as §2
[12] = test system: BMDM; test: Inhibition of RANKL-induced osteoclastogenesis in C57BL/6 mouse bone marrow macrophages assessed as increase in NFkappaB expression at 10 uM measured over 5 days by Western blot analysis; type: functional, cell-based
Outline: (§3)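 C57BL/6 BMM were grown with M-CSF plus RANKL over the course of osteoclastogenesis, treated at 0.5 or 10 μM. NF-κB and NFATc1 were followed by Western blot. The negative control was M-CSF only.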

[13] = test system: BMDM; test: Inhibition of RANKL-induced osteoclastogenesis in C57BL/6 mouse bone marrow macrophages assessed as reduction in NFATc1 expression at 10 uM measured over 5 days by Western blot analysis; type: functional, cell-based; outline: as §3
[14] = test system: BMDM; test: Effect on NFkappaB expression in M-CSF induced C57BL/6 mouse bone marrow macrophages at 10 uM measured over 5 days by Western blot analysis; type: functional, cell-based
Outline: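 C57BL/6 BMM were proliferated with M-CSF alone without RANKL and treated at 0.5 or 10 μM. NF-κB expression was followed over time by Western blot.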

[15] = test system: BMDM; test: Suppression of NFATc1 expression in M-CSF induced C57BL/6 mouse bone marrow macrophages at 10 uM measured over 5 days by Western blot analysis; type: functional, cell-based
Outline: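 C57BL/6 BMM were kept proliferating with M-CSF in the absence of RANKL and treated with compound (0.5 or 10 μM). NFATc1 expression was followed over the culture period by Western blot.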

[16] = Cytotoxicity against mouse RAW264.7 cells after 24 hrs by MTT assay; type: cell-based; conditions: read-out: LD50
Outline: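 RAW264.7 macrophages (preosteoclast line) were kept in DMEM at 37 °C under 5% CO2 and tested without RANKL. MTT read-out of growth and survival, expressed as LD50.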

[17] = test system: HCT-116; test: Antiproliferative activity against human HCT116 cells after 24 hrs by MTT assay; type: functional; conditions: HCT-116, 24 h, read-out: LD50 (the source's name)
Outline: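 Cells were maintained in DMEM at 37 °C under 5% CO2. Growth and survival were estimated by MTT assay, and the value is reported as LD50.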

[18] = Toxicity in ddY mouse model of OVX-induced osteoporosis assessed as increase in body weight at 10 mg/kg, po administered once daily via gavage for 4 weeks measured 5 weeks post OVX-challenge; type: organism-based; conditions: in vivo, 840 h
Outline: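 Dosing of ddY mice began one week after ovariectomy: compound in 300 μL of 0.5% (v/v) DMSO-containing PBS by gavage once daily for 28 d. OVX and sham controls received vehicle. Body weight was compared with sham control 5 weeks after OVX.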

[19] = test system: MC3T3-E1; test: Osteo-blastogenic activity in mouse MC3T3-E1 cells assessed as stimulation of ALP activity at 1 uM supplemented with fresh medium every 3 to 4 days and measured after 14 days relative to control; type: functional; outline: as §2

Sequence of Isopentenyl-diphosphate Delta-isomerase 1 (O35760 whole entry): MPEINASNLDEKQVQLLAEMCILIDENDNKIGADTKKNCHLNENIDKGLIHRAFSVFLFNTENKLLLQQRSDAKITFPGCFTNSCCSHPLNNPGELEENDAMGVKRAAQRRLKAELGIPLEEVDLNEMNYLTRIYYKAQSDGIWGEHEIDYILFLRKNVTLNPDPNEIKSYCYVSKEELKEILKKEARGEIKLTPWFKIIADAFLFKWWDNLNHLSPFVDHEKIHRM

SMILES | IC50 [1] | Activity [10] | Activity [11] | also measured
NCCCC(O)(P(=O)(O)O)P(=O)(O)O [ALENDRONATE SODIUM] | 3.7 µM | – | – | Activity [2]: Active; Activity [3]: Active; Activity [4]: Active; Activity [5]: Active; Activity [6]: inactive; Activity [7]: Active; Activity [8]: Active; IC50 [9]: 1.7 µM
O=C(O)Cc1ccccc1 [PHENYLACETIC ACID] | > 100 µM | 120% | 110% | –
O=C(/C=C/c1ccc(O)c(O)c1)O[C@@H]1C[C@](O)(C(=O)O)C[C@@H](O)[C@H]1O [CHLOROGENIC ACID] | 86 µM | 110% | 150% | –
CC(=O)/C=C/c1ccc(OCc2ccccc2)c(O)c1 | 19 µM | 130% | 140% | –
CC(=O)/C=C/c1ccc(OC(C)C)c(O)c1 | 24 µM | 100% | 94% | –
CC(=O)/C=C/c1ccc(F)c(O)c1 | 15 µM | 100% | 100% | –
C=CCOc1ccc(/C=C/C(C)=O)cc1O | 18 µM | 120% | 140% | –
COC(=O)Cc1ccc(O)c(O)c1 | 80 µM | 100% | 130% | –
O=C(O)/C=C/c1ccc(O)c(O)c1 [CAFFEIC ACID] | 41 µM | 120% | 130% | –
COc1cc(/C=C/C(C)=O)ccc1O [DEHYDROZINGERONE] | 7.5 µM | 110% | 600% | inhibition [12]: Active; inhibition [13]: Active; Activity [14]: inactive; Activity [15]: Active; Activity [2]: Active; Activity [3]: Active; Activity [4]: Active; Activity [5]: Active; Activity [6]: Active; Activity [7]: Active; Activity [8]: Active; CC50 at 24 h [16]: > 5000 µM; CC50 [17]: 310 µM; Activity [18]: Toxic
COC(=O)c1ccc(O)c(O)c1 [METHYL PROTOCATECHUATE] | 78 µM | 110% | 100% | –
CC[C@H](C)[C@H](NC(=O)[C@H](CCC(=O)O)NC(=O)[C@H](CO)NC(=O)[C@@H](NC(=O)[C@@H](N)CO)C(C)C)C(=O)N[C@@H](CCC(N)=O)C(=O)N[C@@H](CC(C)C)C(=O)N[C@@H](CCSC)C(=O)N[C@@H](Cc1cnc[nH]1)C(=O)N[C@@H](CC(N)=O)C(=O)N[C@@H](CC(C)C)C(=O)NCC(=O)N[C@@H](CCCCN)C(=O)N[C@@H](Cc1cnc[nH]1)C(=O)N[C@@H](CC(C)C)C(=O)N[C@@H](CC(N)=O)C(=O)N[C@@H](CO)C(=O)N[C@@H](CCSC)C(=O)N[C@@H](CCC(=O)O)C(=O)N[C@@H](CCCNC(=N)N)C(=O)N[C@H](C(=O)N[C@@H](CCC(=O)O)C(=O)N[C@@H](Cc1c[nH]c2ccccc12)C(=O)N[C@@H](CC(C)C)C(=O)N[C@@H](CCCNC(=N)N)C(=O)N[C@@H](CCCCN)C(=O)N[C@@H](CCCCN)C(=O)N[C@@H](CC(C)C)C(=O)N[C@@H](CCC(N)=O)C(=O)N[C@@H](CC(=O)O)C(=O)N[C@H](C(=O)N[C@@H](Cc1cnc[nH]1)C(=O)N[C@@H](CC(N)=O)C(=O)N[C@@H](Cc1ccccc1)C(=O)O)C(C)C)C(C)C [TERIPARATIDE] | – | – | – | Activity [19]: 140%
O=C(/C=C/c1ccc(O)c(O)c1)O[C@@H]1C[C@@](O)(C(=O)O)C[C@@H](O)[C@@H]1O | 48 µM | 120% | 170% | –
O=C(O)Cc1ccc(O)c(O)c1 [3,4-DIHYDROXYPHENYLACETIC ACID] | 75 µM | 120% | 170% | –
O=Cc1ccc(O)c(O)c1 [PROTOCATECHUALDEHYDE] | 15 µM | 110% | 140% | –
CC(=O)/C=C/c1ccc(O)cc1 | 32 µM | 110% | 150% | –
Cc1ccc(/C=C/C(N)=O)cc1O | 15 µM | 110% | 120% | –
CC(=O)/C=C/c1ccc(O)c(F)c1 | 8.3 µM | 100% | 100% | –
O=C(O)c1ccc(O)c(O)c1 [PROTOCATECHUIC ACID] | 89 µM | 100% | 140% | –
NC(=O)/C=C/c1ccc(F)c(O)c1 | 25 µM | 110% | 120% | –
O=C(O)/C=C/c1ccccc1 [CINNAMIC ACID] | > 100 µM | 100% | 110% | –
CC(=O)/C=C/c1ccc(C)c(O)c1 | 5.9 µM | 100% | 130% | –
